We go through 15 compounds from ChEMBL document CHEMBL5356937, “Dual FLT3/haspin kinase inhibitor based on 3H-pyrazolo[4,3-f]quinoline scaffold with activities against acute myeloid leukemia” (RSC Med Chem, 2023).

For assay [1], the target named is T1, Serine/threonine-protein kinase haspin (Homo sapiens) (UniProt Q8TF76).
T1 sequence (whole entry): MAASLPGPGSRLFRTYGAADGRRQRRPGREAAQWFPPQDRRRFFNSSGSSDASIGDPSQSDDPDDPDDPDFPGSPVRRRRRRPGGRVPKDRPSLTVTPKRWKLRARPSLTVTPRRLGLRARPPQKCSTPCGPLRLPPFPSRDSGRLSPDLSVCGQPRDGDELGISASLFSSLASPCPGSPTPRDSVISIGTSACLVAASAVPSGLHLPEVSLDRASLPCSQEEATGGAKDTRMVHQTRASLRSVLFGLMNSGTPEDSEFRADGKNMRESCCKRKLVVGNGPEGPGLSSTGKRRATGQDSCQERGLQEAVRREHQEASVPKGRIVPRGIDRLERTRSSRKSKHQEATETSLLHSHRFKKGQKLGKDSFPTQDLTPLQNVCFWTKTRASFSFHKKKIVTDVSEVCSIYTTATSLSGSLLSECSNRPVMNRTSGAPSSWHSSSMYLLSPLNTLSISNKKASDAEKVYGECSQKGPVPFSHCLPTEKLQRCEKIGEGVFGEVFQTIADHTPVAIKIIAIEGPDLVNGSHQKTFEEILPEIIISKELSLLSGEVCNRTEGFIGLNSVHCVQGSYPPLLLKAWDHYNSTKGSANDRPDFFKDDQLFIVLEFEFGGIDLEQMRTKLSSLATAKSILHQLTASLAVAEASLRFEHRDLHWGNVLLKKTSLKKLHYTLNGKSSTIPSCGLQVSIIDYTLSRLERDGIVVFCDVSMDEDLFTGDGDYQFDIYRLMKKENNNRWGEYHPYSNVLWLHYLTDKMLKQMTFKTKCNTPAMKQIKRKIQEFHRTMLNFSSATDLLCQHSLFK
As to the kind of experiment: Inhibition of haspin (unknown origin) at 50 nM by ADP Glo kinase assay relative to control. Put shortly:
(§1)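 In-house ADP-Glo assay: 9 ng/µL kinase, 10 µM ATP, 20 µM peptide substrate, 50 nM inhibitor in 25 mM MOPS pH 7.2, 12.5 mM β-glycerophosphate, 25 mM MgCl2, 2 mM EDTA, 0.2 mM DTT, 40 µg/mL BSA. Incubated 3 h, quenched with GLO reagent 40 min, detection reagent 1 h, luminescence read. Percent inhibition, mean of triplicates.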

The target in assay [2] is Receptor-type tyrosine-protein kinase FLT3 (Homo sapiens) (UniProt P36888). As to the kind of experiment: Inhibition of FLT3 (unknown origin) at 50 nM by ADP Glo kinase assay relative to control. The procedure, abridged:
as §1

Assay [3] concerns MOLM-14. Put plainly: Anticancer activity against human MOLM-14 cells assessed as cell growth inhibition at 50 nM incubated for 72 hrs by CellTiter-Blue Cell Viability Assay relative to control. It is filed as functional. The procedure, abridged:
(§2)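 Cells plated at 5000/well in RPMI with 10% FBS and penicillin-streptomycin, incubated 24 h at 37 °C, 5% CO2, then exposed to 50 nM compound for 72 h. Viability read by CellTiter-Blue, absorbance at 570 nm 3 h after addition; vehicle and cell-free controls included. Percent growth inhibition given as mean of triplicates.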

In assay [4] the test system is MV4-11. Put plainly: Anticancer activity against human MV4-11 cells assessed as cell growth inhibition at 50 nM incubated for 72 hrs by CellTiter-Blue Cell Viability Assay relative to control. It is filed as functional. Put shortly: as §2
In assay [5] the target is Receptor-type tyrosine-protein kinase FLT3 (Homo sapiens, UniProt P36888, ITD). As to the kind of experiment: Inhibition of FLT3 ITD mutant (unknown origin).
For assay [6], the target named is Receptor-type tyrosine-protein kinase FLT3 (Homo sapiens, UniProt P36888, D835Y). As to the kind of experiment: Inhibition of FLT3 D835Y mutant (unknown origin).
Assay [7] addresses Receptor-type tyrosine-protein kinase FLT3 (Homo sapiens) (UniProt P36888). Put plainly: Inhibition of FLT3 in human MOLM-14 cells assessed as reduction in phosphorylation of FLT3 at 5 to 100 nM incubated for 2 hrs by immunoblotting. Particulars: dose 5-100 nM. Format: cell-based. The procedure, abridged: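 MOLM-14 cells exposed to compound at 5, 20 or 100 nM for 2 h, lysed, protein normalized to BSA standard; SDS-PAGE, nitrocellulose transfer, overnight primary antibody, 2 h peroxidase secondary, chemiluminescent detection by CCD. Phospho-FLT3 bands normalized to actin; means of triplicates, SD.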

The test system of assay [8] is MOLM-14. Put plainly: Anticancer activity against human MOLM-14 cells assessed as reduction in cell proliferation incubated for 72 hrs CellTiter-Blue Cell Viability Assay. Format: functional. The procedure, abridged:
(§3)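 Cells grown in RPMI + 10% FBS + penicillin-streptomycin, seeded 5000 per well, left 24 h at 37 °C, 5% CO2, then given graded compound concentrations for 72 h. CellTiter-Blue viability read as absorbance at 570 nm after 3 h; vehicle and cell-free controls. Nonlinear regression gave GI50; points are means of triplicates, confirmed by two scientists on separate days.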

Assay [9] relates to MOLM-14. Put plainly: Anticancer activity against human MOLM-14 cells expressing FLT3 D835Y mutant assessed as reduction in cell proliferation incubated for 72 hrs CellTiter-Blue Cell Viability Assay. Format: functional. The procedure, abridged: as §3
Assay [10] concerns MOLM-14. As to the kind of experiment: Anticancer activity against human MOLM-14 cells expressing FLT3 F691L mutant assessed as reduction in cell proliferation incubated for 72 hrs CellTiter-Blue Cell Viability Assay. Format: functional. The procedure, abridged: as §3
The test system of assay [11] is MV4-11. As to the kind of experiment: Anticancer activity against human MV4-11 cells assessed as reduction in cell proliferation incubated for 72 hrs CellTiter-Blue Cell Viability Assay. It is filed as functional. Put shortly:
as §3

For assay [12], the system named is DNA. As to the kind of experiment: Binding affinity to DNA (unknown origin) assessed as DNA intercalation. It is filed as nucleic-acid assay. As to conditions: Homo sapiens.
For assay [13], the target named is T1, Serine/threonine-protein kinase haspin (Homo sapiens). As to the kind of experiment: Inhibition of haspin in human MOLM-14 cells assessed as reduction in histone H3 phosphorylation at Thr3 at 20 nM incubated for 24 hrs by immunoblotting analysis.

Structures are written as SMILES. pIC50: −log10 of the molar value. Calls of active or inactive are those of the source. The rule behind the calls is not given here.

Regarding `Cc1c[nH]c(CNC(=O)c2ccc(-c3nc4ccc5[nH]ncc5c4c4c3CCCC4)cc2)n1`, the inhibition in assay [1] was 97%; in assay [2], 94%. Also, the Activity in [3] is on record as 96%; in assay [4] it was 94%. Moreover, the negative-log IC50 (pIC50) in assay [5] is 9.92; in [6], 10.62. In [7], the outcome was Active. The GI50 in assay [8] was 22.4 nM; in assay [9], 4.3 nM; in [10], 2.2 nM; in assay [11], 8.9 nM. In addition, the outcome in assay [12] was inactive. Also, the inhibition result in [13] is “Active”.

For `O=C(NCc1cc[nH]c1)c1ccc(-c2nc3ccc4[nH]ncc4c3c3c2CCCC3)cc1`, the inhibition in assay [1] is 41%; in [2] it was 46%. The Activity in assay [3] is given as 39%; in assay [4], 28%.

Regarding `O=C(NCc1ncc[nH]1)c1ccc(-c2nc3ccc4[nH]ncc4c3c3c2CCCC3)c(F)c1`, the inhibition in assay [1] was found to be 53%; in assay [2] it was 88%. Further, the Activity came out at 87% in [3] and 79% in assay [4].

On to `O=C(NCc1c[nH]cn1)c1ccc(-c2nc3ccc4[nH]ncc4c3c3c2CCCC3)cc1`, for which the results for the inhibition in [1] and in assay [2] were 54% and 49%, respectively. Besides, the Activity was determined as 67% in assay [3] and 62% in [4].

On to `O=C(NCc1nccs1)c1ccc(-c2nc3ccc4[nH]ncc4c3c3c2CCCC3)cc1`, for which the inhibition in assay [1] turned out to be 68%; in assay [2] it was 53%. In addition, the Activity in assay [3] was found to be 55%; in [4], 60%.

Consider `Cn1ccnc1CNC(=O)c1ccc(-c2nc3ccc4[nH]ncc4c3c3c2CCCC3)cc1`, for which the inhibition in assay [1] is 26%; in [2], 14%. In addition, the Activity is 21% in assay [3] and 25% in assay [4].

Turning to `O=C(NCCc1ncc[nH]1)c1ccc(-c2nc3ccc4[nH]ncc4c3c3c2CCCC3)cc1`, the figures for the inhibition in assay [1] and in [2] were 78% and 71%, respectively. For the same compound, the Activity stood at 73% in [3] and 69% in [4].

For `O=C(NCCn1ccnc1)c1ccc(-c2nc3ccc4[nH]ncc4c3c3c2CCCC3)cc1`, the inhibition amounted to 33% in assay [1] and 31% in [2]. The Activity in assay [3] is on record as 42%; in assay [4], 35%.

Regarding `O=C(NCc1ncc[nH]1)c1ccc(-c2nc3ccc4[nH]ncc4c3c3c2CCCC3)cc1F`, the inhibition in assay [1] turned out to be 76%; in assay [2], 85%. The Activity amounted to 80% in assay [3] and 82% in assay [4].

Turning to `O=C(NCc1nnn[nH]1)c1ccc(-c2nc3ccc4[nH]ncc4c3c3c2CCCC3)cc1`, the inhibition was 57% in assay [1] and 51% in [2]. Further, the results for the Activity in [3] and in assay [4] were 50% and 41%, respectively.

Consider `O=C1c2c(O)ccc(O)c2C(=O)c2c(NCCNCCO)ccc(NCCNCCO)c21`, for which the outcome in [12] was Active.

On to `FC(F)(F)c1n[nH]cc1-c1nc2ccc3[nH]ncc3c2c2c1CCCC2`, for which the inhibition in assay [1] was 39%; in assay [2], 81%. Moreover, the Activity in [3] was found to be 90%; in assay [4], 92%.

`O=C(NCc1nnc[nH]1)c1ccc(-c2nc3ccc4[nH]ncc4c3c3c2CCCC3)cc1`: the inhibition was found to be 57% in [1] and 49% in assay [2]. Also, the Activity is listed as 48% in assay [3] and 52% in [4].

On to `CCc1nc(C(N)=O)c(Nc2ccc(N3CCC(N4CCN(C)CC4)CC3)c(OC)c2)nc1NC1CCOCC1` [GILTERITINIB], for which the inhibition in assay [1] stood at 11%; in assay [2] it was 93%. The Activity in [3] turned out to be 87%; in [4], 91%. For the same compound, the inhibition result in [13] was “inactive”.

For `O=C(NCc1ncc[nH]1)c1ccc(-c2nc3ccc4[nH]ncc4c3c3c2CCCC3)cc1`, the figures for the inhibition in assay [1] and in assay [2] were 77% and 76%, respectively. The Activity in [3] came out at 84%; in assay [4], 80%.
